Screening results: PubChem BioAssay, several laboratories
MEKK2 WT-MEK5: raises or lowers MEK5 binding to wildtype human MEKK2 PB1 domain | Q9Y2U5 | bead flow cytometry, Alexa488-MEK5 binding to MEKK2 WT; actives lie on both sides | binding response (% of control), % at 10 µM | 290,000 tested, 1.1% active; in the data active = binding response below about 67% or above about 130%
MEKK3 PB1 HTS: raises or lowers MEK5 binding to the human MEKK3 PB1 domain | Q99759 | binding response (% of control), % at 10 µM | AID 1529 | bead-based flow cytometry, Alexa488-MEK5 binding to MEKK3; actives lie on both sides; 0 = blocked by unlabeled MEK5, 100 = vehicle | 290,000 tested, 1.4% active;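 active = binding response more than 3 SD above or below the average of its plate-row segment, actives on both sides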;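 note: Alexa488 bead fluorescence after subtracting the streptavidin-only scavenger bead signal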
Target sequence (Q99759 whole entry, looked up, the tested form may be a part): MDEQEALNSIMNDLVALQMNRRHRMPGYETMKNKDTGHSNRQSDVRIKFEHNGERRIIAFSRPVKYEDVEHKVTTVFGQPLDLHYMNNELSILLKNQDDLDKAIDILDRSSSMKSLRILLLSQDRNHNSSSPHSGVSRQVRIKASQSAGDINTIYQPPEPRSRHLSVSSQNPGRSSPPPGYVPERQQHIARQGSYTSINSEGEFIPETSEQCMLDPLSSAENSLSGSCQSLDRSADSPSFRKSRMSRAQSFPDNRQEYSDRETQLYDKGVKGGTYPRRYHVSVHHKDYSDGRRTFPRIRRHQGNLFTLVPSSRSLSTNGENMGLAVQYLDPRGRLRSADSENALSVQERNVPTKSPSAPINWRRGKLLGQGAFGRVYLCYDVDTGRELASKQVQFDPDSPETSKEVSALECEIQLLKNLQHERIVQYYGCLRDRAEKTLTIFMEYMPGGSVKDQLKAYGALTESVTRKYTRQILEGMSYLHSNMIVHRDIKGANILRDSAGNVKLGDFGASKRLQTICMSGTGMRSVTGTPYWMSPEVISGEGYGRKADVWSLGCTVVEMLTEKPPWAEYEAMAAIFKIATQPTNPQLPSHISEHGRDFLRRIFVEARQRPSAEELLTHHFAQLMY
Lipid droplet: hepatic lipid droplet formation modulation; AML12 mouse hepatocytes, oleate lipid droplets, BODIPY imaging; AID 1656; 240,000 tested, 0.4% active; inhibition, % at 6.5 µM;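 active = lipid droplet intensity inhibited by at least 50%, with more than 500 cells counted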
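Test system: AML12 hepatocytes (mouse); reagent: oleate loading, 100 µM; dosing: one dose, 6.5 µM compound; incubation: overnight exposure; signal: fluorescence imaging, 20x objective, two fields per well; read-out basis: % inhibition of corrected integrated BODIPY droplet signal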
MEKK2 mut-MEK5: signal of MEK5 binding to mutant human MEKK2 PB1 domain | bead flow cytometry, Alexa488-MEK5 binding to MEKK2 mutant | percent response, % at 10 µM | 290,000 tested, 0.35% active | AID 1530; in the data active = percent response above about 24%, passing the limit was not always enough
MEKK2wt confirm: raises or lowers MEK5 binding to wildtype human MEKK2, retest | shares compounds with MEKK3 PB1 HTS | bead flow cytometry, Alexa488-MEK5 binding to MEKK2 WT; actives lie on both sides | binding response (% of control), % at 10 µM | 5,900 tested, 2.4% active | AID 1892; in the data active = binding response below about 16% or above about 210%; inactive = in between
MEKK2mut-MEK5: signal of MEK5 binding to mutant human MEKK2, retest; shares compounds with MEKK3 PB1 HTS; bead flow cytometry, Alexa488-MEK5 binding to MEKK2 mutant; percent response, % at 10 µM; 5,900 tested, 2% active; in the data active = percent response mostly above about 71%, no sharp cut-off; inactive = mostly below about 38%;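 note: higher means compound restores mutant binding toward wildtype level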
MEKK3 confirm: confirmation of inhibitors of MEK5 binding to human MEKK3. 5,900 tested, 1.8% active. shares compounds with MEKK3 PB1 HTS. bead flow cytometry, Alexa488-MEK5 binding to MEKK3; hits give low values. binding response (% of control), % at 10 µM;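 active = binding response below 72% of control, or above a set upper limit, though filed actives all read lower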;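 note: 100% = DMSO only wells and 0% = binding blocked by excess unlabeled MEK5; lower values mean stronger disruption of MEK5 binding to MEKK3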
* hit, by the source's call; [ ] = remark or other dose. Most compounds without a hit are left out; they make up all but 2.6% or so of the library.

`NC(=O)c1nn(-c2ccccc2)nc1NC(=O)CN1CCCC1` gave MEKK2 WT-MEK5 102, MEKK3 PB1 HTS 106, Lipid droplet 4 and MEKK2 mut-MEK5 -1.
For O=C(c1nc2ccccn2c1CNCCn1ccc2ccccc21)N1CCOCC1 the results were MEKK2 WT-MEK5 88, MEKK3 PB1 HTS 82, Lipid droplet 3 and MEKK2 mut-MEK5 -15.
`COc1cc(C2C(C#N)=C(N)Oc3cc(O)ccc32)cc(OC)c1OC` (configuration not stated) gave MEKK2 WT-MEK5 13*[inhibitor], MEKK3 PB1 HTS 10*[inhibitor], MEKK2 mut-MEK5 -21, MEKK2wt confirm 95, MEKK2mut-MEK5 -3 and MEKK3 confirm 99.
`CCOC(=O)Cc1c(C)nc2c(-c3ccc(Cl)cc3)c(C)nn2c1C` gave MEKK3 PB1 HTS 0.0*[inhibitor], Lipid droplet -7, MEKK2 mut-MEK5 -34, MEKK2wt confirm 90, MEKK2mut-MEK5 -10 and MEKK3 confirm 89.
`Cc1ccc2[nH]cc(/C=C/c3cc[n+](C)cc3)c2c1` gave MEKK2 WT-MEK5 112, MEKK3 PB1 HTS 101 and MEKK2 mut-MEK5 -3.
CCOC(=O)C1(CCOc2ccccc2)CCN(Cc2cc(OC)c3c(c2)OCO3)CC1 was read as MEKK2 WT-MEK5 145*, MEKK3 PB1 HTS 104, Lipid droplet -2, MEKK2 mut-MEK5 41, MEKK2wt confirm 126, MEKK2mut-MEK5 17 and MEKK3 confirm 108.
CCc1ccc2nc(N(CCN(C)C)C(=O)c3ccc4ccccc4c3)sc2c1 was read as MEKK2 WT-MEK5 133, MEKK3 PB1 HTS 105, Lipid droplet -2 and MEKK2 mut-MEK5 23.
Screening Cc1ccc(NC(=O)c2cc3c(s2)CCCC3)cc1S(=O)(=O)Nc1ccccc1Cl returned MEKK2 WT-MEK5 111, MEKK3 PB1 HTS 133*, Lipid droplet 12, MEKK2 mut-MEK5 1, MEKK2wt confirm 95, MEKK2mut-MEK5 -5 and MEKK3 confirm 102.
Screening O=C1COc2ccc(C(=O)CSc3nnc(Cc4cccs4)n3-c3ccc(Cl)cc3)cc2N1 returned MEKK2 WT-MEK5 65, MEKK3 PB1 HTS 55*[inhibitor], MEKK2 mut-MEK5 -24, MEKK2wt confirm 101, MEKK2mut-MEK5 4 and MEKK3 confirm 108.
For c1csc(-c2cn3ccc4ccccc4c3n2)c1 the results were MEKK2 WT-MEK5 7.0*[inhibitor], MEKK3 PB1 HTS 6.0*[inhibitor], Lipid droplet 0, MEKK2 mut-MEK5 -18, MEKK2wt confirm 105, MEKK2mut-MEK5 7 and MEKK3 confirm 108.
CC(C)c1c(C(=O)N/N=C/c2ccc3c(c2)OCO3)nnn1-c1nonc1N was read as MEKK2 WT-MEK5 100, MEKK3 PB1 HTS 98, Lipid droplet 7 and MEKK2 mut-MEK5 -1.
Screening CCc1ccc(NC(=O)C(C)Oc2nnc(-c3cccs3)c(-c3cccs3)n2)cc1 (configuration not stated) returned MEKK2 WT-MEK5 93, MEKK3 PB1 HTS 104, Lipid droplet -8 and MEKK2 mut-MEK5 4.
For COCCN(C(=O)C1CC1)c1nnc(-c2cccc(C)c2)s1 the results were MEKK2 WT-MEK5 0.0*[inhibitor], MEKK3 PB1 HTS 0.0*[inhibitor], MEKK2 mut-MEK5 -21, MEKK2wt confirm 109, MEKK2mut-MEK5 15 and MEKK3 confirm 110.
CC(=O)ONC(=Nc1ccccc1)c1nonc1N was read as MEKK2 WT-MEK5 52, MEKK3 PB1 HTS 47*[inhibitor], Lipid droplet -4, MEKK2 mut-MEK5 -46, MEKK2wt confirm 109, MEKK2mut-MEK5 3 and MEKK3 confirm 101.
`O=C(N/N=C/c1ccncc1)c1cnccn1` gave MEKK2 WT-MEK5 108, MEKK3 PB1 HTS 105, Lipid droplet -8 and MEKK2 mut-MEK5 6.
O=C1C2C3C=CC(C3)C2C(=O)N1c1ccc2ccccc2c1 (configuration not stated) was read as MEKK2 WT-MEK5 116, MEKK3 PB1 HTS 114, Lipid droplet 0, MEKK2 mut-MEK5 26*, MEKK2wt confirm 99, MEKK2mut-MEK5 -4 and MEKK3 confirm 99.
For O=C(CSc1nc2ccccc2[nH]1)N1CCCCC1 the results were MEKK2 WT-MEK5 103, MEKK3 PB1 HTS 103, Lipid droplet 11 and MEKK2 mut-MEK5 9.
Screening CCOC(=O)C1CCN(C(=O)Cn2cnc3sc(C)c(S(=O)(=O)N4CCOCC4)c3c2=O)CC1 returned MEKK2 WT-MEK5 100, MEKK3 PB1 HTS 101, Lipid droplet 18 and MEKK2 mut-MEK5 5.
For C#CCOCCOCCOCCNc1nc(N2CCN(C(=O)[C@H]([C@@H](C)CC)n3cc([C@@H](N)CO)nn3)CC2)nc(N2CCN(C(=O)[C@H](Cc3cc4ccccc4[nH]3)n3cc([C@@H](N)Cc4ccc(O)cc4)nn3)CC2)n1 the results were MEKK2 WT-MEK5 155*, MEKK3 PB1 HTS 100, Lipid droplet 8, MEKK2 mut-MEK5 4, MEKK2wt confirm 231*, MEKK2mut-MEK5 114* and MEKK3 confirm 107.
For OCCNC(=S)NCCc1ccccc1 the results were MEKK2 WT-MEK5 109, MEKK3 PB1 HTS 132*, Lipid droplet 20, MEKK2 mut-MEK5 0, MEKK2wt confirm 100, MEKK2mut-MEK5 0 and MEKK3 confirm 100.
Cc1cccc(OCC(=O)Nc2ccc3c(c2)OCO3)c1C was read as MEKK2 WT-MEK5 2.0*[inhibitor], MEKK3 PB1 HTS 2.0*[inhibitor], MEKK2 mut-MEK5 -15, MEKK2wt confirm 95, MEKK2mut-MEK5 -10 and MEKK3 confirm 99.
`Cc1ccc(Nc2nc(NCCO)c3ccccc3n2)cc1C` gave MEKK2 WT-MEK5 160*, MEKK3 PB1 HTS 108, Lipid droplet 3, MEKK2 mut-MEK5 14, MEKK2wt confirm 142, MEKK2mut-MEK5 33 and MEKK3 confirm 104.
For COCCN1CCCC(CNCc2cn(C)nc2-c2ccc(Oc3ccccc3)cc2)C1 (configuration not stated) the results were MEKK2 WT-MEK5 124, MEKK3 PB1 HTS 101, Lipid droplet -19 and MEKK2 mut-MEK5 1.
`O=C(CSc1ccc(C(F)(F)F)cc1[N+](=O)[O-])Nc1ccc2ccccc2c1` gave MEKK2 WT-MEK5 106, MEKK3 PB1 HTS 194*, Lipid droplet 16, MEKK2 mut-MEK5 0, MEKK2wt confirm 96, MEKK2mut-MEK5 -6 and MEKK3 confirm 99.
Screening Cc1nn(-c2ccccc2)c2nc(C(Cl)(Cl)Cl)[nH]c(=O)c12 returned MEKK2 WT-MEK5 90, MEKK3 PB1 HTS 89, Lipid droplet -5 and MEKK2 mut-MEK5 -17.
For COc1ccc(N2CCN(C(CNC(=O)CC(C)(C)C)c3ccc4c(c3)OCO4)CC2)cc1 (configuration not stated) the results were MEKK2 WT-MEK5 101, MEKK3 PB1 HTS 101, Lipid droplet -2 and MEKK2 mut-MEK5 -1.
Cc1nn(C(C)C(=O)NC2CCC(C)CC2)c(=O)c2nn(-c3ccccc3)c(C)c12 (configuration not stated) was read as MEKK2 WT-MEK5 104, MEKK3 PB1 HTS 104, Lipid droplet 14 and MEKK2 mut-MEK5 3.
